Experimental data as given in ChEMBL document CHEMBL1649143, “In vitro activities of fluconazole and voriconazole against clinical isolates of Candida spp. determined by disk diffusion testing in Turin, Italy” (2009).
≈ marks a conversion by molar mass, not a printed value.

Experiments:
[1] = test system: Pichia norvegensis; assay: Antifungal activity against Candida norvegensis assessed as percent resistant isolates at 25 ug/disc by CLSI M44-A disk diffusion method; format: functional
Procedure, shortened: (§1)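 Agar disk diffusion per CLSI M44-A on clinical Candida isolates collected in Turin, Italy; 1,024 isolates tested in total. Each isolate was classed as susceptible (S), susceptible-dose dependent (SDD) or resistant (R), and the percentage of isolates per species in each category was reported.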

[2] = test system: Candida parapsilosis; assay: Antifungal activity against Candida parapsilosis by reference dilution method; format: functional; details: Lodderomyces parapsilosis
[3] = test system: Kluyveromyces marxianus; assay: Antifungal activity against Candida kefyr by reference dilution method; format: functional
[4] = test system: Candida tropicalis; assay: Antifungal activity against Candida tropicalis assessed as percent susceptible isolates at 25 ug/disc by CLSI M44-A disk diffusion method; format: functional; procedure, shortened: as §1
[5] = test system: Nakaseomyces glabratus; assay: Antifungal activity against Candida glabrata assessed as percent resistant isolates at 25 ug/disc by CLSI M44-A disk diffusion method; format: functional; procedure, shortened: as §1
[6] = test system: Candida; assay: Antifungal activity against Candida sp. by reference dilution method; format: functional
[7] = test system: Candida tropicalis; assay: Antifungal activity against Candida tropicalis assessed as percent resistant isolates at 25 ug/disc by CLSI M44-A disk diffusion method; format: functional; procedure, shortened: as §1
[8] = test system: Pichia norvegensis; assay: Antifungal activity against Candida norvegensis by reference dilution method; format: functional
[9] = test system: Pichia norvegensis; assay: Antifungal activity against Candida norvegensis assessed as dose dependent percent susceptible isolates at 25 ug/disc by CLSI M44-A disk diffusion method; format: functional; procedure, shortened: as §1
[10] = test system: Pichia fermentans; assay: Antifungal activity against Candida lambica assessed as percent susceptible isolates at 25 ug/disc by CLSI M44-A disk diffusion method; format: functional
Procedure, shortened: (§2)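 Clinical yeast isolates tested by agar disk diffusion per CLSI M44-A. Zone diameters were converted to MICs by an automated zone-reading system applying species-specific linear regression against reference dilution MICs. Isolates were classed as susceptible, susceptible-dose dependent or resistant using CLSI MIC breakpoints, and reported as number and percent susceptible per species.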

[11] = test system: Nakaseomyces glabratus; assay: Antifungal activity against Candida glabrata by reference dilution method; format: functional
[12] = test system: Candida parapsilosis; assay: Antifungal activity against Candida parapsilosis assessed as percent susceptible isolates at 25 ug/disc by CLSI M44-A disk diffusion method; format: functional; procedure, shortened: as §1
[13] = Antifungal activity against Candida humicola assessed as percent susceptible isolates at 25 ug/disc by CLSI M44-A disk diffusion method; format: functional; procedure, shortened: as §2
[14] = test system: Candida albicans; assay: Antifungal activity against Candida albicans assessed as percent resistant isolates at 25 ug/disc by CLSI M44-A disk diffusion method; format: functional; procedure, shortened: as §1
[15] = test system: Candida tropicalis; assay: Antifungal activity against Candida tropicalis assessed as dose dependent percent susceptible isolates at 25 ug/disc by CLSI M44-A disk diffusion method; format: functional; procedure, shortened: as §1
[16] = test system: Pichia kudriavzevii; assay: Antifungal activity against Candida krusei by reference dilution method; format: functional
[17] = test system: [Candida] intermedia; assay: Antifungal activity against Candida intermedia assessed as percent susceptible isolates at 25 ug/disc by CLSI M44-A disk diffusion method; format: functional, Sungouiella intermedia; procedure, shortened: as §2
[18] = test system: Candida albicans; assay: Antifungal activity against Candida albicans by reference dilution method; format: functional
[19] = test system: Pichia kudriavzevii; assay: Antifungal activity against Candida krusei assessed as percent resistant isolates at 25 ug/disc by CLSI M44-A disk diffusion method; format: functional; procedure, shortened: as §1
[20] = test system: Nakaseomyces glabratus; assay: Antifungal activity against Candida glabrata assessed as dose dependent percent susceptible isolates at 25 ug/disc by CLSI M44-A disk diffusion method; format: functional; procedure, shortened: as §1
[21] = test system: Candida tropicalis; assay: Antifungal activity against Candida tropicalis by reference dilution method; format: functional
[22] = test system: Candida parapsilosis; assay: Antifungal activity against Candida parapsilosis assessed as dose dependent percent susceptible isolates at 25 ug/disc by CLSI M44-A disk diffusion method; format: functional; procedure, shortened: as §1
[23] = test system: Candida albicans; assay: Antifungal activity against Candida albicans assessed as dose dependent percent susceptible isolates at 25 ug/disc by CLSI M44-A disk diffusion method; format: functional; procedure, shortened: as §1
[24] = test system: Kluyveromyces marxianus; assay: Antifungal activity against Candida kefyr assessed as percent susceptible isolates at 25 ug/disc by CLSI M44-A disk diffusion method; format: functional; procedure, shortened: as §1
[25] = Antifungal activity against Candida membranifaciens assessed as percent susceptible isolates at 25 ug/disc by CLSI M44-A disk diffusion method; format: functional; procedure, shortened: as §2
[26] = test system: Clavispora lusitaniae; assay: Antifungal activity against Candida lusitaniae assessed as percent susceptible isolates at 25 ug/disc by CLSI M44-A disk diffusion method; format: functional; procedure, shortened: as §2
[27] = test system: Cyberlindnera jadinii; assay: Antifungal against Candida utilis assessed as percent susceptible isolates at 25 ug/disc by CLSI M44-A disk diffusion method; format: functional; procedure, shortened: as §2
[28] = test system: Nakaseomyces glabratus; assay: Antifungal activity against Candida glabrata assessed as percent susceptible isolates at 25 ug/disc by CLSI M44-A disk diffusion method; format: functional; procedure, shortened: as §1
[29] = test system: Candida albicans; assay: Antifungal activity against Candida albicans assessed as percent susceptible isolates at 25 ug/disc by CLSI M44-A disk diffusion method; format: functional; procedure, shortened: as §1
[30] = test system: Pichia kudriavzevii; assay: Antifungal activity against Candida krusei assessed as dose dependent percent susceptible isolates at 25 ug/disc by CLSI M44-A disk diffusion method; format: functional; procedure, shortened: as §1
[31] = test system: Diutina rugosa; assay: Antifungal activity against Candida rugosa assessed as percent susceptible isolates at 25 ug/disc by CLSI M44-A disk diffusion method; format: functional; procedure, shortened: as §2
[32] = Antifungal activity against Candida holmii assessed as percent susceptible isolates at 25 ug/disc by CLSI M44-A disk diffusion method; format: functional; details: Kazachstania exigua; procedure, shortened: as §2
[33] = test system: Kluyveromyces marxianus; assay: Antifungal activity against Candida kefyr assessed as percent resistant isolates at 25 ug/disc by CLSI M44-A disk diffusion method; format: functional; procedure, shortened: as §1
[34] = test system: Pichia kudriavzevii; assay: Antifungal activity against Candida krusei assessed as percent susceptible isolates at 25 ug/disc by CLSI M44-A disk diffusion method; format: functional; procedure, shortened: as §1

## OC(Cn1cncn1)(Cn1cncn1)c1ccc(F)cc1F [FLUCONAZOLE]
[1]
  Activity: 79%
[2]
  MIC50: 0.5 µg/mL (≈ 1.63 µM)
  MIC90: 4 µg/mL (≈ 13.1 µM)
[3]
  MIC50: 0.25 µg/mL (≈ 0.816 µM)
  MIC90: 0.25 µg/mL (≈ 0.816 µM)
[4]
  Activity: 92%
[5]
  Activity: 9%
[6]
  MIC50: 2 µg/mL (≈ 6.53 µM)
  MIC90: 128 µg/mL (≈ 418 µM)
[7]
  Activity: 5%
[8]
  MIC50: 128 µg/mL (≈ 418 µM)
  MIC90: 256 µg/mL (≈ 836 µM)
[9]
  Activity: 21%
[10]
  Activity: 92.9%
[11]
  MIC50: 4 µg/mL (≈ 13.1 µM)
  MIC90: 64 µg/mL (≈ 209 µM)
[12]
  Activity: 96%
[13]
  Activity: 92.9%
[14]
  Activity: 1%
[15]
  Activity: 3%
[16]
  MIC50: 128 µg/mL (≈ 418 µM)
  MIC90: 256 µg/mL (≈ 836 µM)
[17]
  Activity: 92.9%
[18]
  MIC50: 0.5 µg/mL (≈ 1.63 µM)
  MIC90: 4 µg/mL (≈ 13.1 µM)
[19]
  Activity: 68%
[20]
  Activity: 9%
[21]
  MIC50: 2 µg/mL (≈ 6.53 µM)
  MIC90: 16 µg/mL (≈ 52.2 µM)
[22]
  Activity: 4%
[23]
  Activity: 1%
[24]
  Activity: 96%
[25]
  Activity: 92.9%
[26]
  Activity: 92.9%
[27]
  Activity: 92.9%
[28]
  Activity: 82%
[29]
  Activity: 98%
[30]
  Activity: 21%
[31]
  Activity: 92.9%
[32]
  Activity: 92.9%
[33]
  Activity: 4%
[34]
  Activity: 11%
